Data set [1] concerns the target T1, Phosphatidylinositol 4,5-bisphosphate 3-kinase catalytic subunit delta isoform (Homo sapiens, UniProt O00329).
T1 sequence (O00329 whole entry): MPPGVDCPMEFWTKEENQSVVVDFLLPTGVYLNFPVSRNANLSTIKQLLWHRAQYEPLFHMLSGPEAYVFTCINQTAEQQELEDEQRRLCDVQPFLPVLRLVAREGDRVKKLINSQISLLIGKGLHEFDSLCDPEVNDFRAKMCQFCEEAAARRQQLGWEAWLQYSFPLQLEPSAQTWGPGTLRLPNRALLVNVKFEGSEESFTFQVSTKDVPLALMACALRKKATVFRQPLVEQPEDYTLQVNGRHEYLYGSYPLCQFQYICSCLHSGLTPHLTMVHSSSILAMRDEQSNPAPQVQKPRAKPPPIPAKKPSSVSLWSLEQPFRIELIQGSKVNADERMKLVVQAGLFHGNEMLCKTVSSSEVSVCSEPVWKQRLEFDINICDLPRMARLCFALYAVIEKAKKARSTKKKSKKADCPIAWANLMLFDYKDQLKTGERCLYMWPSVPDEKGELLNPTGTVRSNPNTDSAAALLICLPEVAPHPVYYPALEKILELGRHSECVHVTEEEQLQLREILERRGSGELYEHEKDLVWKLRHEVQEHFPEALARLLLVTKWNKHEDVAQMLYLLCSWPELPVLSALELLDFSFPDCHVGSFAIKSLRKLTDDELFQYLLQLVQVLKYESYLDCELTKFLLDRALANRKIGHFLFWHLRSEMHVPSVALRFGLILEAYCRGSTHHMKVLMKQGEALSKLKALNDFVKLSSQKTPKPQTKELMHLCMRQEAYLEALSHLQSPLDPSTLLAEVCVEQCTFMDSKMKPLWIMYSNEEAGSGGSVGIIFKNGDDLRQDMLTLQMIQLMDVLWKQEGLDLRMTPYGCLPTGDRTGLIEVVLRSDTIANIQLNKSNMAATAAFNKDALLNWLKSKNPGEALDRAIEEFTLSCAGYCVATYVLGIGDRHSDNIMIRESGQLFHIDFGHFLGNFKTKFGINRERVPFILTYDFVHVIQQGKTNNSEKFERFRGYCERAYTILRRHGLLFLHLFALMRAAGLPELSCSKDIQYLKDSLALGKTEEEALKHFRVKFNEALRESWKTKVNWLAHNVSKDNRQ
Nature of the data set: Inhibition of PI3Kdelta expressed in cells co-expressing N-terminal His-tagged human p85a using L-alpha-phosphatidylinositol substrate by TLC based phosphor imaging. The class given is cell-based.

Data set [2] concerns the target Phosphatidylinositol 4,5-bisphosphate 3-kinase catalytic subunit alpha isoform (Mus musculus, UniProt P42337). In words: Inhibition of mouse wild type PI3Kalpha expressed in Sf21 cells co-expressing N-terminal His-tagged human p85a using L-alpha-phosphatidylinositol substrate by TLC based phosphor imaging.
The target in data set [3] is Phosphatidylinositol 4,5-bisphosphate 3-kinase catalytic subunit beta isoform (Homo sapiens, UniProt P42338). Nature of the data set: Inhibition of human wild type PI3Kbeta expressed in Sf21 cells co-expressing N-terminal His-tagged human p85a using L-alpha-phosphatidylinositol substrate by TLC based phosphor imaging.
Data set [4] can be described thus: Induction of apoptosis in BALB/c mouse concanavalin A-stimulated lymph node cells assessed as early apoptotic cells at 1 uM administered 24 hrs post concanavalin A stimulation and measured 24 hrs after by Annexin-V-FITC/propidium iodide staining based flow cytometry (reference value: 4.52 %). The class given is functional. For orientation: A flow cytometer gives signals particle by particle.

Data set [5] in a line: Immunosuppressive activity in BALB/c mouse lymph node cells assessed as inhibition of concanavalin A-stimulated cell proliferation at 1 uM administered 24 hrs post concanavalin A stimulation and measured 72 hrs after compound dosing by MTT assay. The format is functional. In a few lines: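 BALB/c mouse lymph node cells, 5 × 10^5 per well, stimulated with 5 µg/mL ConA for 24 h, then left untreated or given compound at 1 µM for 72 h. MTT added 4 h before the end, formazan dissolved in DMSO, OD570 read. Inhibition = (control OD570 − compound OD570)/control OD570 × 100, with untreated cells as control. Values are means of three experiments.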
(In general: Tetrazolium assays rely on reduction of a dye to a coloured formazan, in cell work by metabolically active cells.)

The nature of data set [6]: Induction of apoptosis in BALB/c mouse concanavalin A-stimulated lymph node cells assessed as late apoptotic cells at 4 uM administered 24 hrs post concanavalin A stimulation and measured 24 hrs after by Annexin-V-FITC/propidium iodide staining based flow cytometry (reference value: 17.49 %). The format is functional.
Data set [7] can be described thus: Cytotoxicity against BALB/c mouse lymph node cells at 10 uM after 24 hrs MTT assay.
A short description of data set [8]: Induction of apoptosis in BALB/c mouse concanavalin A-stimulated lymph node cells assessed as early apoptotic cells at 4 uM administered 24 hrs post concanavalin A stimulation and measured 24 hrs after by Annexin-V-FITC/propidium iodide staining based flow cytometry (reference value: 4.52 %). The format is functional.
Data set [9] can be described thus: Inhibition of N-terminal His-tagged bovine PI3Kgamma expressed in Sf21 cells using L-alpha-phosphatidylinositol substrate by TLC based phosphor imaging. Also noted: species or system Bos taurus.
Data set [10] is described as follows: Induction of apoptosis in BALB/c mouse concanavalin A-stimulated lymph node cells assessed as late apoptotic cells at 1 uM administered 24 hrs post concanavalin A stimulation and measured 24 hrs after by Annexin-V-FITC/propidium iodide staining based flow cytometry (reference value: 17.49 %). The class given is functional.
Data set [11] is described as follows: Induction of apoptosis in BALB/c mouse concanavalin A-stimulated lymph node cells assessed as early apoptotic cells at 16 uM administered 24 hrs post concanavalin A stimulation and measured 24 hrs after by Annexin-V-FITC/propidium iodide staining based flow cytometry (reference value: 4.52 %). The class given is functional.
A short description of data set [12]: Induction of apoptosis in BALB/c mouse concanavalin A-stimulated lymph node cells assessed as late apoptotic cells at 16 uM administered 24 hrs post concanavalin A stimulation and measured 24 hrs after by Annexin-V-FITC/propidium iodide staining based flow cytometry (reference value: 17.49 %). The format is functional.
The next data set has as its system Mus musculus. In words: Induction of apoptosis in BALB/c mouse concanavalin A-stimulated lymph node cells assessed as late apoptotic cells administered 24 hrs post concanavalin A stimulation and measured 24 hrs after by Annexin-V-FITC/propidium iodide staining based flow cytometry. The format is functional.

Chain of Phosphatidylinositol 4,5-bisphosphate 3-kinase catalytic subunit alpha isoform (P42337 whole entry, canonical isoform): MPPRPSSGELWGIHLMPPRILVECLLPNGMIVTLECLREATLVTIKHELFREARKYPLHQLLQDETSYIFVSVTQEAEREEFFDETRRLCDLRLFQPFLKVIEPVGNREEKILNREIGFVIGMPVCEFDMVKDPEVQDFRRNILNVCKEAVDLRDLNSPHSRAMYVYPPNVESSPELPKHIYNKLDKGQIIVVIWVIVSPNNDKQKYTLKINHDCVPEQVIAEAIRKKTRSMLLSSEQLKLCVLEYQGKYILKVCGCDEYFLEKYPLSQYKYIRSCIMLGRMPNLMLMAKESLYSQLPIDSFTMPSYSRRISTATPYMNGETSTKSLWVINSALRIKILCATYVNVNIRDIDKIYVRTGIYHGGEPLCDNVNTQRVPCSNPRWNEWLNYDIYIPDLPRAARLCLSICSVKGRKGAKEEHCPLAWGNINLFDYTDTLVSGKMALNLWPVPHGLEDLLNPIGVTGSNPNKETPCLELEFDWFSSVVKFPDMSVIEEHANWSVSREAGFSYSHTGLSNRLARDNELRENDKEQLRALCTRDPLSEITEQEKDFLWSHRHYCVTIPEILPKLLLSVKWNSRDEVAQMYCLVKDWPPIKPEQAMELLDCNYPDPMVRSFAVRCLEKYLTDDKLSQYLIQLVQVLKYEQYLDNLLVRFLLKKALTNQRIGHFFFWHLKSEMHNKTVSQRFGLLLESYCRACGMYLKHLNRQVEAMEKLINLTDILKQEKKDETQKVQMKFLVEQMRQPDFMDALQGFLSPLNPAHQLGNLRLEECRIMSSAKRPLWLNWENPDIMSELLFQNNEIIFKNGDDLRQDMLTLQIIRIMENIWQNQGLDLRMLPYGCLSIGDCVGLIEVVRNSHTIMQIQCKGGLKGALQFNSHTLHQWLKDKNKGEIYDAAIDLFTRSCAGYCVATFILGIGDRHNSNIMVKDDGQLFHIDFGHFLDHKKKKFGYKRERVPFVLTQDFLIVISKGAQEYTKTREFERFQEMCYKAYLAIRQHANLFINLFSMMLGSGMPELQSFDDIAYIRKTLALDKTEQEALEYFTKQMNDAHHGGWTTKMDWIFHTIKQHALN
Chain of Phosphatidylinositol 4,5-bisphosphate 3-kinase catalytic subunit beta isoform (P42338 whole entry, canonical isoform): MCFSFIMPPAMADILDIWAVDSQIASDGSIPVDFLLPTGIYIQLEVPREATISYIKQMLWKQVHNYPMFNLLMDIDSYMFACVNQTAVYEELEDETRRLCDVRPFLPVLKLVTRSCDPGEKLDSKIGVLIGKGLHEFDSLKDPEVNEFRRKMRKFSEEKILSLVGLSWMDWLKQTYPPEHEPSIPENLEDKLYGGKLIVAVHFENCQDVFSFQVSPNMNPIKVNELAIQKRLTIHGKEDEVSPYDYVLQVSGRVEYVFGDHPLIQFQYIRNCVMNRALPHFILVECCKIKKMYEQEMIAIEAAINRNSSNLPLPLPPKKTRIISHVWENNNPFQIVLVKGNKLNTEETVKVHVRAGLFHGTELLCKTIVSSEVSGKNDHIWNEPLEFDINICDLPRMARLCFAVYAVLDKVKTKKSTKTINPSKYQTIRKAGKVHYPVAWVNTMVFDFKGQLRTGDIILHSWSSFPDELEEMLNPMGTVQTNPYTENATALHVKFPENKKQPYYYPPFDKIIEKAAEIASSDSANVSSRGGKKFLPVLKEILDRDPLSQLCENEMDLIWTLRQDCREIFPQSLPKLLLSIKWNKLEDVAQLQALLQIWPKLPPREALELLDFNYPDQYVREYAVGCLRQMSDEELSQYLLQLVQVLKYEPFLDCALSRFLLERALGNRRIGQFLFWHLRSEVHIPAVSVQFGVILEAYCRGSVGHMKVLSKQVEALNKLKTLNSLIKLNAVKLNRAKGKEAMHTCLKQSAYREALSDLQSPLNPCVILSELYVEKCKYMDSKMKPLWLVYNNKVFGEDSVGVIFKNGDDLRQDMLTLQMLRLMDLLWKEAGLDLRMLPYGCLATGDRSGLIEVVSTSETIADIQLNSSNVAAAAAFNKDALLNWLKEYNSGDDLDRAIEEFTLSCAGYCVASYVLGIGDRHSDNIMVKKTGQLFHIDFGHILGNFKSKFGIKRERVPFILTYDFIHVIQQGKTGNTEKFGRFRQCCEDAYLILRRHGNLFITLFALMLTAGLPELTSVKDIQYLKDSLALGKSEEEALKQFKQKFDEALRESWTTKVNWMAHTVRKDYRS

The IC50 is the concentration that gives 50% inhibition. Low values mean higher potency, high ones lower potency. Consider `O=c1cc(N2CCOCC2)oc2c(-c3ccccc3)cccc12` [LY-294002], for which the IC50 in [1] stood at 0.57 µM.

On to `Cc1ccc(-c2nnc(SCc3ccc([N+](=O)[O-])cc3)o2)c(O)c1`, for which the IC50 in data set [2] was 54.9 µM; in data set [3], greater than 100 µM; in data set [1], 25.6 µM; in data set [9], 0.31 µM. Moreover, the Activity in data set [4] was determined as 6.26%; in data set [6], 27.4%; in data set [8], 6.69%; in data set [10], 26.59%; in data set [11], 2.16%; in data set [12], 96.35%. Moreover, the Activity result in the data set on Mus musculus is “Dose-dependent effect”. Moreover, the “inhibition (INH)” value in data set [5] is on record as 38.76%. In [7], this compound gave an OD of 0.89.

Take `Cc1ccc(-c2nnc(SCc3ccccc3F)o2)c(O)c1`: the “inhibition (INH)” value in data set [5] was -6.92%. Further, in [7], the OD amounted to 0.82.

Turning to `COc1ccc(-c2nnc(SCc3ccc(C)cc3)o2)c(O)c1`, the “inhibition (INH)” value in data set [5] amounted to 6.29%. Also, in [7], the OD stood at 0.9.

With `COc1ccc(-c2nnc(SCc3cccc(Cl)c3)o2)c(O)c1`, the IC50 in [2] is 15.4 µM; in [3] it was 43.7 µM; in data set [1] it was greater than 100 µM; in [9], 1.87 µM. Also, the “inhibition (INH)” value in data set [5] amounted to 22.03%. Moreover, in [7], the OD is listed as 0.9.

Take `C/C=C/C[C@@H](C)[C@@H](O)[C@H]1C(=O)N[C@@H](CC)C(=O)N(C)CC(=O)N(C)[C@@H](CC(C)C)C(=O)N[C@@H](C(C)C)C(=O)N(C)[C@@H](CC(C)C)C(=O)N[C@@H](C)C(=O)N[C@H](C)C(=O)N(C)[C@@H](CC(C)C)C(=O)N(C)[C@@H](CC(C)C)C(=O)N(C)[C@@H](C(C)C)C(=O)N1C` [CYCLOSPORINE]: the “inhibition (INH)” value in [5] was determined as 69.77%.

On to `Cc1ccc(-c2nnc(SCc3ccc(Cl)cc3)o2)c(O)c1`, for which the “inhibition (INH)” value in data set [5] was 13.4%. The compound further had an OD in [7] of 0.75.

With `COc1ccc(-c2nnc(SCc3ccc(F)cc3)o2)c(O)c1`, the IC50 was 31.2 µM in data set [2], greater than 100 µM in data set [3], 11.5 µM in [1] and 0.98 µM in data set [9]. Besides, the “inhibition (INH)” value in data set [5] is on record as 29.32%. For the same compound, the OD in data set [7] is listed as 0.87.

In the case of `COc1ccc(-c2nnc(SCc3cccc(C)c3)o2)c(O)c1`, in [5], the “inhibition (INH)” value was 16.28%. The same compound had an OD in data set [7] of 1.12.

As to `COc1ccc(CSc2nnc(-c3ccc(OC)cc3O)o2)cc1`, the “inhibition (INH)” value in [5] was determined as 11.33%. Besides, in data set [7], the OD is given as 0.75.

On to `COc1ccc(-c2nnc(SCc3ccccc3F)o2)c(O)c1`, for which the IC50 in data set [2] was determined as 33.9 µM; in [3] it was 51.8 µM; in data set [1], 19 µM; in data set [9], 0.59 µM. Moreover, the “inhibition (INH)” value in data set [5] was determined as 34.35%. For the same compound, the OD in data set [7] worked out at 0.79.

Turning to `COc1ccc(-c2nnc(SCc3ccc(Cl)cc3)o2)c(O)c1`, the “inhibition (INH)” value in [5] worked out at 11.96%. Moreover, the OD in [7] came to 0.87.

For `COc1ccc(-c2nnc(SCc3ccccc3Cl)o2)c(O)c1`, in data set [5], the “inhibition (INH)” value is 17.36%. In data set [7], the OD came out at 0.89.

Consider `COc1ccc(-c2nnc(SCc3ccccc3[N+](=O)[O-])o2)c(O)c1`, for which, in [5], the “inhibition (INH)” value is recorded as 3.96%. This compound registered an OD in data set [7] of 0.91.

Regarding `COc1ccc(-c2nnc(SCc3cccc([N+](=O)[O-])c3)o2)c(O)c1`, the IC50 in data set [2] is 17.9 µM; in data set [3] it was greater than 100 µM; in data set [1] it was 29.7 µM; in data set [9] it was 2.47 µM. Besides, in data set [5], the “inhibition (INH)” value turned out to be 19.33%. Moreover, the OD in data set [7] was 0.86.

As to `Cc1ccc(-c2nnc(SCc3cccc(Cl)c3)o2)c(O)c1`, in data set [5], the “inhibition (INH)” value is recorded as -0.72%. The compound also had an OD in data set [7] of 0.7.

Consider `COc1ccc(C(=O)O)c(O)c1` [4-METHOXYSALICYLIC ACID], for which, in data set [5], the “inhibition (INH)” value turned out to be 7.34%.

With `Cc1ccc(-c2nnc(SCc3ccccc3)o2)c(O)c1`, in data set [5], the “inhibition (INH)” value was 9.08%. In data set [7], this compound displayed an OD of 0.86.

In the case of `Cc1ccc(-c2nnc(SCc3cccc([N+](=O)[O-])c3)o2)c(O)c1`, the “inhibition (INH)” value in [5] is listed as -4.36%. The same compound returned an OD in data set [7] of 0.81.

As to `Cc1ccc(-c2nnc(SCc3ccc(F)cc3)o2)c(O)c1`, the “inhibition (INH)” value in data set [5] was determined as 4.5%. This compound also came in with an OD in [7] of 0.82.

Turning to `Cc1ccc(CSc2nnc(-c3ccc(C)cc3O)o2)cc1`, in data set [5], the “inhibition (INH)” value was 11.42%. Besides, the OD in data set [7] came to 0.65.

In the case of `Cc1ccc(-c2nnc(SCc3ccccc3Cl)o2)c(O)c1`, the “inhibition (INH)” value in [5] came out at 8.99%. The same compound had an OD in data set [7] of 0.79.

On to `Cc1ccc(-c2nnc(SCc3ccccc3[N+](=O)[O-])o2)c(O)c1`, for which the “inhibition (INH)” value in data set [5] is on record as 11.42%. For the same compound, the OD in data set [7] is 0.74.

`COc1cccc(CSc2nnc(-c3ccc(OC)cc3O)o2)c1`: the “inhibition (INH)” value in data set [5] worked out at 11.06%. In data set [7], the OD came out at 0.71.

Take `COc1cccc(CSc2nnc(-c3ccc(C)cc3O)o2)c1`: the IC50 in [2] is 1.97 µM; in data set [3], 13.6 µM; in data set [1], greater than 100 µM; in [9], 2.59 µM. Further, the “inhibition (INH)” value in [5] was determined as 20.59%. The compound further displayed an OD in data set [7] of 0.87.

For the compound `Cc1ccc(C(=O)O)c(O)c1`, the “inhibition (INH)” value in data set [5] is 3.52%.

For the compound `COc1ccc(-c2nnc(SCc3ccccc3)o2)c(O)c1`, in data set [5], the “inhibition (INH)” value is 4.5%. This compound also displayed an OD in [7] of 0.81.

As to `Cc1cccc(CSc2nnc(-c3ccc(C)cc3O)o2)c1`, the “inhibition (INH)” value in data set [5] is on record as 5.22%. Besides, the OD in data set [7] is given as 0.8.

As to `COc1ccc(CSc2nnc(-c3ccc(C)cc3O)o2)cc1`, in [5], the “inhibition (INH)” value worked out at 13.67%. In addition, in [7], the OD was 0.83.

Consider `COc1ccc(-c2nnc(SCc3ccc([N+](=O)[O-])cc3)o2)c(O)c1`, for which the “inhibition (INH)” value in data set [5] is on record as 14.39%. In [7], this compound yielded an OD of 0.83.

Values taken from ChEMBL document CHEMBL2016554, “Synthesis, biological evaluation and molecular docking studies of 1,3,4-oxadiazole derivatives as potential immunosuppressive agents” (Bioorg Med Chem, 2012).
